Results published in ChEMBL document CHEMBL1154235, “Rational design and semisynthesis of betulinic acid analogues as potent topoisomerase inhibitors” (J Nat Prod, 2009).

Columns and labels:
SW948 = experiment: Antiproliferative activity against human SW948 cells after 3 days by XTT assay; type: functional, cell-based; details: SW948, 72 h
Procedure, shortened: (§1)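 Cells plated at 4000/well and grown 1 day at 37 °C, then exposed to a range of drug concentrations for 3 more days. Read-out by XTT tetrazolium reduction on a plate reader. Each concentration run in triplicate. IC50 taken from a linear-quadratic fit. Assays repeated two or three times and reported as mean ± SE. HCT-116 kept in modified McCoy's 5a and SW948 in Leibovitz's L-15, each with 10% heat-inactivated FBS and 2 mM L-glutamine.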

MDA-MB-468 = experiment: Cytotoxicity against human MDA-MB-468 cells assessed as cell growth at 10 uM; type: functional; details: read-out: Activity
Procedure, shortened: (§2)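 Single-dose screen at 10 µM against the 60 human cell line panel, run by the NCI Developmental Therapeutics Program and scored as cell growth.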

HOP-92 = experiment: Cytotoxicity against human HOP92 cells assessed as cell growth at 10 uM; type: functional; details: read-out: Activity; procedure, shortened: as §2
UO-31 = experiment: Cytotoxicity against human UO31 cells assessed as cell growth at 10 uM; type: functional; details: read-out: Activity
NCI-H226 = experiment: Cytotoxicity against human NCI-H226 cells assessed as cell growth at 10 uM; type: functional; details: read-out: Activity; procedure, shortened: as §2
BT-549 = experiment: Cytotoxicity against human BT549 cells assessed as cell growth at 10 uM; type: functional; details: read-out: Activity; procedure, shortened: as §2
SK-OV-3 = experiment: Cytotoxicity against human SKOV3 cells assessed as cell growth at 10 uM; type: functional; details: read-out: Activity; procedure, shortened: as §2
K562 = experiment: Cytotoxicity against human K562 cells assessed as cell growth at 10 uM; type: functional; details: read-out: Activity; procedure, shortened: as §2
NCI-H322M = experiment: Cytotoxicity against human NCI-H322M cells assessed as cell growth at 10 uM; type: functional; details: read-out: Activity; procedure, shortened: as §2
SNB-75 = experiment: Cytotoxicity against human SNB75 cells assessed as cell growth at 10 uM; type: functional; details: read-out: Activity
HOP-62 = experiment: Cytotoxicity against human HOP62 cells assessed as cell growth at 10 uM; type: functional; details: read-out: Activity; procedure, shortened: as §2
MDA-MB-231 = experiment: Cytotoxicity against human MDA-MB-231 cells assessed as cell growth at 10 uM; type: functional; details: read-out: Activity; procedure, shortened: as §2
SK-MEL-28 = experiment: Cytotoxicity against human SK-MEL-28 cells assessed as cell growth at 10 uM; type: functional; details: read-out: Activity; procedure, shortened: as §2
NCI-H460 = experiment: Cytotoxicity against human NCI-H460 cells assessed as cell growth at 10 uM; type: functional; details: read-out: Activity; procedure, shortened: as §2
SW-620 = experiment: Cytotoxicity against human SW620 cells assessed as cell growth at 10 uM; type: functional; details: read-out: Activity
MOLT-4 = experiment: Cytotoxicity against human MOLT4 cells assessed as cell growth at 10 uM; type: functional; details: read-out: Activity; procedure, shortened: as §2
OVCAR-4 = experiment: Cytotoxicity against human OVCAR4 cells assessed as cell growth at 10 uM; type: functional; details: read-out: Activity; procedure, shortened: as §2
CAKI-1 = experiment: Cytotoxicity against human Caki1 cells assessed as cell growth at 10 uM; type: functional; details: read-out: Activity; procedure, shortened: as §2
M14 = experiment: Cytotoxicity against human M14 cells assessed as cell growth at 10 uM; type: functional; details: read-out: Activity; procedure, shortened: as §2
SK-MEL-5 = experiment: Cytotoxicity against human SK-MEL-5 cells assessed as cell growth at 10 uM; type: functional; details: read-out: Activity; procedure, shortened: as §2
HL-60(TB) = experiment: Cytotoxicity against human HL-60(TB) cells assessed as cell growth at 10 uM; type: functional; details: read-out: Activity
Procedure, shortened: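 Single-dose screen run externally by the NCI Developmental Therapeutics Program across its 60 human tumour cell line panel. Compound tested at 10 µM.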

HCT-116 [1] = experiment: Cytotoxicity against human HCT116 cells assessed as cell growth at 10 uM; type: functional; details: read-out: Activity; procedure, shortened: as §2
NCI/ADR-RES = experiment: Cytotoxicity against human NCI/ADR-RES cells assessed as cell growth at 10 uM; type: functional; details: read-out: Activity; procedure, shortened: as §2
NCI-H522 = experiment: Cytotoxicity against human NCI-H522 cells assessed as cell growth at 10 uM; type: functional; details: read-out: Activity; procedure, shortened: as §2
HCT-116 [2] = experiment: Antiproliferative activity against human HCT116 cells after 3 days by XTT assay; type: functional, cell-based; details: HCT-116, 72 h; procedure, shortened: as §1
Malme-3M = experiment: Cytotoxicity against human MALME-3M cells assessed as cell growth at 10 uM; type: functional; details: read-out: Activity; procedure, shortened: as §2

**Q.** With `C=C(C)[C@@H]1CC[C@]2(C(O)=S)CC[C@]3(C)[C@H](CC[C@@H]4[C@@]5(C)CC[C@H](O)C(C)(C)[C@@H]5CC[C@]43C)[C@@H]12` as the compound, how does the IC50 (SW948) read?
**A.** The IC50 was over 25 µM.

**Q.** What about the growth at 10 µM (MDA-MB-468) of the same compound?
**A.** Its growth at 10 µM is 105%.

**Q.** What about the growth at 10 µM (HOP-92) of the same compound?
**A.** Its growth at 10 µM is 158%.

**Q.** What about the growth at 10 µM (UO-31) of the same compound?
**A.** The growth at 10 µM was 89.5%.

**Q.** And the growth at 10 µM (NCI-H226)?
**A.** The growth at 10 µM was 108%.

**Q.** What about the growth at 10 µM (BT-549) of the same compound?
**A.** Its growth at 10 µM is 94.8%.

**Q.** And the growth at 10 µM (SK-OV-3)?
**A.** Its growth at 10 µM is 113%.

**Q.** What about the growth at 10 µM (K562) of the same compound?
**A.** The growth at 10 µM was 127%.

**Q.** What about the growth at 10 µM (NCI-H322M) of the same compound?
**A.** Its growth at 10 µM is 109%.

**Q.** And the growth at 10 µM (SNB-75)?
**A.** Its growth at 10 µM is 108%.

**Q.** And the growth at 10 µM (HOP-62)?
**A.** The growth at 10 µM was 80%.

**Q.** And the growth at 10 µM (MDA-MB-231)?
**A.** Its growth at 10 µM is 114%.

**Q.** And the growth at 10 µM (SK-MEL-28)?
**A.** Its growth at 10 µM is 141%.

**Q.** And the growth at 10 µM (NCI-H460)?
**A.** The growth at 10 µM was 109%.

**Q.** What about the growth at 10 µM (SW-620) of the same compound?
**A.** Its growth at 10 µM is 92.2%.

**Q.** What about the growth at 10 µM (MOLT-4) of the same compound?
**A.** Its growth at 10 µM is 131%.

**Q.** And the growth at 10 µM (OVCAR-4)?
**A.** Its growth at 10 µM is 112%.

**Q.** What about the growth at 10 µM (CAKI-1) of the same compound?
**A.** The growth at 10 µM was 100%.

**Q.** And the growth at 10 µM (M14)?
**A.** Its growth at 10 µM is 96%.

**Q.** And the growth at 10 µM (SK-MEL-5)?
**A.** The growth at 10 µM was 99.7%.

**Q.** What about the growth at 10 µM (HL-60(TB)) of the same compound?
**A.** The growth at 10 µM was 134%.

**Q.** And the growth at 10 µM (HCT-116 [1])?
**A.** Its growth at 10 µM is 85.2%.

**Q.** What about the growth at 10 µM (NCI/ADR-RES) of the same compound?
**A.** The growth at 10 µM was 113%.

**Q.** What about the growth at 10 µM (NCI-H522) of the same compound?
**A.** The growth at 10 µM was 71.9%.

**Q.** And the IC50 (HCT-116 [2])?
**A.** Its IC50 is over 25 µM.

**Q.** What about the growth at 10 µM (Malme-3M) of the same compound?
**A.** Its growth at 10 µM is 102%.
